The results in this text go back to ChEMBL document CHEMBL1141617, “Synthesis and evaluation of antitumoral activity of ester and amide derivatives of 2-arylamino-6-trifluoromethyl-3-pyridinecarboxylic acids” (2008).

A value given as a limit tells only on which side of the number the result lay.

What all share (format): functional
One test relates to LOX IMVI. Briefly: Growth inhibition of human LOXIMVI cells. The following applies: for TGI: read-out: Log TGI (converted). A digest of the protocol: (§1)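 NCI 60 human tumour cell line panel grown in RPMI1640 with 5% fetal calf serum and 2 mM L-glutamine. Cells seeded at a density set by each line's growth characteristics and preincubated 24 h. Compounds added in DMSO at 10^-4 to 10^-8 M (five 10-fold dilutions) and left 48 h continuously. Growth read by sulforhodamine B protein stain. GI50 is the molar concentration giving 50% net growth inhibition.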

The next test deals with SK-MEL-5. Briefly: Growth inhibition of human SK-MEL5 cells. The following applies: for TGI: read-out: Log TGI (converted). The procedure, abridged: as §1
The subject of the next test is HOP-92. Nature of the test: Growth inhibition of human HOP92 cells. The following applies: for TGI: read-out: Log TGI (converted). A digest of the protocol: as §1
For a further test, the system named is HL-60. Briefly: Growth inhibition of human HL60 cells. The following applies: for TGI: read-out: Log TGI (converted). A digest of the protocol: as §1
In the next test the test system is SR. Nature of the test: Growth inhibition of human SR cells. The following applies: for TGI: read-out: Log TGI (converted). The procedure, abridged: as §1
A further test has as its system EKVX. Briefly: Growth inhibition of human EKVX cells. A digest of the protocol:
as §1

The subject of a further test is COLO 205. Nature of the test: Growth inhibition of human COLO205 cells. The procedure, abridged:
as §1

In another test the test system is HCT-15. Briefly: Growth inhibition of human HCT15 cells. The procedure, abridged: as §1
In another test the test system is KM12. Nature of the test: Growth inhibition of human KM12 cells. The procedure, abridged: as §1
The test system of the next test is U-251. Briefly: Growth inhibition of human U251 cells. A digest of the protocol:
as §1

For another test, the system named is Malme-3M. Nature of the test: Growth inhibition of human MALME3M cells. The procedure, abridged: as §1
A further test has as its system SK-OV-3. Nature of the test: Growth inhibition of human SKOV3 cells. The procedure, abridged: as §1
The next test has as its system A498. Briefly: Growth inhibition of human A498 cells. The procedure, abridged:
as §1

Another test concerns ACHN. Nature of the test: Growth inhibition of human ACHN cells. The procedure, abridged: as §1
The test system of a further test is MDA-MB-231. Nature of the test: Growth inhibition of human MDA-MB-231 cells. The settings on record: for TGI: read-out: Log TGI (converted). A digest of the protocol:
as §1

A further test concerns MCF7. Nature of the test: Growth inhibition of human MCF7 cells. The procedure, abridged: as §1
Another test deals with IGROV-1. Briefly: Growth inhibition of human IGROV1 cells. A digest of the protocol: as §1
For a further test, the system named is CAKI-1. Nature of the test: Growth inhibition of human CAKI1 cells. The procedure, abridged: as §1
For another test, the system named is UO-31. Briefly: Growth inhibition of human UO31 cells. A digest of the protocol: as §1
The next test deals with CCRF-CEM. Briefly: Growth inhibition of human CCRF-CEM cells. The procedure, abridged:
as §1

A further test has as its system K562. Briefly: Growth inhibition of human K562 cells. The procedure, abridged: as §1
The subject of a further test is MOLT-4. Nature of the test: Growth inhibition of human MOLT4 cells. The following applies: for TGI: read-out: Log TGI (converted). The procedure, abridged: as §1
The test system of a further test is RPMI-8226. Nature of the test: Growth inhibition of human RPMI8226 cells. A digest of the protocol: as §1
The next test deals with NCI-H522. Briefly: Growth inhibition of human NCI-H522 cells. The procedure, abridged:
as §1

In another test the test system is HCC 2998. Nature of the test: Growth inhibition of human HCC2998 cells. The settings on record: for TGI: read-out: Log TGI (converted). The procedure, abridged: as §1
In a further test the test system is HCT-116. Nature of the test: Growth inhibition of human HCT116 cells. The procedure, abridged: as §1
Another test relates to PC-3. Briefly: Growth inhibition of human PC3 cells. A digest of the protocol:
as §1

A further test concerns T47D. Nature of the test: Growth inhibition of human T47D cells. A digest of the protocol:
as §1

Test [1] can be described thus: Growth inhibition of human H23 cells. The settings on record: NCI-H23. The procedure, abridged:
as §1

For the next test, the system named is SNB-75. Nature of the test: Growth inhibition of human SNB75 cells. The procedure, abridged: as §1
In another test the test system is UACC-62. Nature of the test: Growth inhibition of human UACC62 cells. A digest of the protocol: as §1
The next test relates to OVCAR-4. Nature of the test: Growth inhibition of human OVCAR4 cells. A digest of the protocol: as §1
Another test deals with OVCAR-3. Briefly: Growth inhibition of human OVCAR-3 cells. A digest of the protocol: as §1
Another test has as its system SF-295. Nature of the test: Growth inhibition of human SF295 cells. The procedure, abridged:
as §1

As a reminder, the GI50 is the concentration at which growth is held to half of that of the control. The low end stands for greater sensitivity of the cells, the high end for lower sensitivity of the cells. Broadly, the TGI is the concentration giving total growth inhibition. Turning to `Cc1cc(Cl)ccc1Nc1nc(C(F)(F)F)ccc1C(=O)Nc1cccc(C(F)(F)F)c1`, the GI50 in the test with LOX IMVI was 2.82 µM; in the test on SK-MEL-5, 2.82 µM; with HOP-92 it was 2.19 µM; in the test on HL-60, 2.04 µM; with SR it was 2.57 µM; with EKVX it was 1.86 µM. For the same compound, the GI50 in the test with COLO 205 was 2.51 µM; with HCT-15, 2.57 µM; in the test with KM12, 2.09 µM; in the test on U-251, 3.02 µM; in the test on Malme-3M, 2 µM; in the test on SK-OV-3, 2.45 µM. In addition, the 50% growth inhibitory concentration (GI50) was 2.82 µM in the test on A498, 2.75 µM in the test with ACHN, 2.04 µM with MDA-MB-231 and 2.29 µM in the test on MCF7. Also, the TGI in the test with LOX IMVI was 8.51 µM; with SK-MEL-5, 9.33 µM; with HOP-92 it was 8.13 µM; in the test on HL-60 it was 4.68 µM; in the test with SR, 8.32 µM; in the test with COLO 205 (read-out: Log TGI (converted)) it was 6.17 µM. For the same compound, the TGI in the test with HCT-15 (read-out: Log TGI (converted)) is 7.41 µM; in the test with U-251 (read-out: Log TGI (converted)), 9.77 µM; in the test with Malme-3M (read-out: Log TGI (converted)), 9.12 µM; in the test with A498 (read-out: Log TGI (converted)), 7.41 µM; in the test on ACHN (read-out: Log TGI (converted)), 8.91 µM; with MDA-MB-231, 8.13 µM. Moreover, in the test with MCF7 (read-out: Log TGI (converted)), the total growth inhibition concentration (TGI) was 7.76 µM.
For the compound `COc1ccc(N2CCN(C(=O)c3ccc(C(F)(F)F)nc3Nc3cc(Cl)ccc3C)CC2)cc1`, the GI50 is 0.955 µM in the test on SK-MEL-5; 1.48 µM in the test with HOP-92; 0.0513 µM in the test on IGROV-1; 1.38 µM in the test with CAKI-1; 1.7 µM with UO-31. Further, the TGI in the test with HOP-92 is 7.94 µM.
In general, LC50 refers to the concentration that kills 50% of the test population. A low value points to a more lethal substance. Regarding `COc1cc(NC(=O)c2ccc(C(F)(F)F)nc2Nc2cc(Cl)ccc2C)cc(OC)c1OC`, the GI50 was 0.724 µM with LOX IMVI; 1.17 µM in the test with SK-MEL-5; under 0.01 µM with HOP-92; under 0.01 µM in the test on CCRF-CEM; 0.676 µM in the test with K562; under 0.01 µM in the test with MOLT-4. Further, the GI50 in the test with HL-60 was 0.0229 µM; in the test with SR, 0.0186 µM; with EKVX it was 2.75 µM; in the test with SK-OV-3, 2.04 µM; with A498, 2.34 µM; in the test on ACHN it was 1.78 µM. In addition, the GI50 in the test on MDA-MB-231 was 1.66 µM; in the test on RPMI-8226 it was 0.457 µM; in the test on NCI-H522, 2.29 µM; in the test with HCC 2998, under 0.01 µM; in the test with HCT-116 it was 2.51 µM; in the test with IGROV-1, 0.407 µM. Also, the GI50 is 1.2 µM in the test with PC-3; 2.14 µM in the test with T47D; 2.4 µM in the test with CAKI-1; 2.19 µM in [1]; 1.07 µM in the test on SNB-75; 0.955 µM with UACC-62. In the test on OVCAR-4, this compound gave a GI50 of 1.74 µM. For the same compound, the total growth inhibition concentration (TGI) with LOX IMVI is 2.4 µM; with SK-MEL-5, 10 µM; in the test on HOP-92 it was 1.66 µM; in the test on MOLT-4, 0.0417 µM; in the test with HL-60, 1.62 µM; in the test on SR it was 0.302 µM. In addition, the TGI with MDA-MB-231 is 8.91 µM; in the test with NCI-H522 (read-out: Log TGI (converted)), 7.41 µM; in the test with HCC 2998 it was 5.37 µM; in the test on PC-3 (read-out: Log TGI (converted)) it was 5.37 µM; in the test with T47D (read-out: Log TGI (converted)), 9.55 µM. The LC50 with HL-60 was 7.24 µM.
For the compound `Cc1cc(Cl)ccc1Nc1nc(C(F)(F)F)ccc1C(=O)N1CCN(c2cccc(Cl)c2)CC1`, the figures for the GI50 with IGROV-1 and with SNB-75 were 1.78 µM and 1.12 µM, respectively.
On to `COc1cc(NC(=O)c2ccc(C(F)(F)F)nc2Nc2ccc(Cl)cc2C)cc(OC)c1OC`, for which the GI50 in the test on OVCAR-3 was 2.4 µM; in the test on CCRF-CEM, 1.58 µM; in the test on HL-60, 1.74 µM; in the test on KM12, 1.55 µM; in the test on NCI-H522, 1.62 µM; in the test with HCC 2998, 1.91 µM. Also, the GI50 in the test on IGROV-1 is 0.955 µM; with PC-3, 1.86 µM; in the test with T47D it was 2.45 µM; in [1], 2.19 µM. Moreover, the TGI in the test on HCC 2998 was 5.62 µM.
`COc1ccc(NC(=O)c2ccc(C(F)(F)F)nc2Nc2ccc(Cl)cc2C)cc1Cl`: the GI50 is 2.4 µM in the test with K562; 1.55 µM with MOLT-4; 2.4 µM in the test with HL-60; 1.7 µM with SR; 1.66 µM with MDA-MB-231; 2.09 µM with RPMI-8226. Further, the GI50 in the test on MCF7 is 2.4 µM; with SF-295, 2.34 µM. Moreover, the TGI in the test on MOLT-4 was 4.9 µM; in the test on HL-60 it was 5.37 µM; in the test on SR, 6.46 µM; in the test on MDA-MB-231, 6.76 µM; in the test on RPMI-8226 (read-out: Log TGI (converted)) it was 4.9 µM.
